Source: PubChem
STAT1 act: STAT1 signaling activators, primary screen, cell-based, HTS, luciferase reporter; NIH 3T3 STAT1-luciferase reporter, IFN-gamma, luminescence; 100% = IFN-gamma alone, no compound; 200,000 tested, 2.6% active; AID 932, 2007; activation (% of control), % at 5.5 µM;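 active = activation above the screen-wide mean activation plus 3 SD, cut at about 130% in these data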
STAT3 activator: IL-6 driven STAT3 reporter potentiators, primary screen, U3A cells, luciferase, luminescence, MLSCN library; AID 871, 2007; activation (% of control), % at 5.6 µM; IL-6 STAT3-luciferase reporter; 100% = signal with IL-6 EC80 alone; 190,000 tested, 0.91% active;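 active = activation above the screen-wide mean of compound activation plus 3 SD, cut at about 130% in these data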
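Detection: reporter luminescence signal / Assay system: STAT1-lacking human U3A cells, STAT3 luciferase reporter / Incubation: compound pre-incubation 1 h before IL-6, then 6 h stimulation at 37 °C / Control set: IL-6-only high control / Read-out: % activation relative to IL-6 control / Probe or stimulus: Interleukin-6, 33 ng/mL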
STAT1 inh: STAT1 signaling inhibitors, primary screen, cell-based, HTS, luciferase reporter | inhibition, % at 5.5 µM | 200,000 tested, 0.35% active | NIH 3T3 STAT1-luciferase reporter, IFN-gamma, luminescence;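 active = inhibition above a set limit, the mean inhibition across all tested compounds plus 3 SD, cut at about 34% in these data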
NF-kB neuron act: activators of NF-kB expression in neurons, primary screen, cell-based, HTS | human neuronal cells, NF-kB reporter expression; stronger effect = higher value | fold change at 12.5 µM | 190,000 tested, 1.6% active; in the data active = fold change above about 3.3
APP 5'UTR act: activators of APP 5'UTR luciferase reporter, primary screen, SH-SY5Y cells; 190,000 tested, 1% active; activation, % at 2 µM; AID 1276, 2008; SH-SY5Y APP 5'UTR luciferase reporter, luminescence; zero percent = DMSO vehicle wells;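 active = activation above a set limit, based on mean plus 3 SD of controls, cut at about 140% in these data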
STAT3 inh-1: IL-6 driven STAT3 reporter inhibitors, primary screen, U3A cells, luciferase, luminescence, MLSCN library. AID 862, 2007. inhibition, % at 5.5 µM. IL-6 STAT3-luciferase reporter; host cell line lacks STAT1. 190,000 tested, 0.89% active;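 active = inhibition above the mean inhibition across all screened compounds plus 3 SD, cut at about 44% in these data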
STAT3 inh-2: STAT3 reporter inhibitors, retest of hits, confirmation, U3A cells, luciferase, luminescence | shares compounds with STAT3 inh-1 | IL-6 STAT3 luciferase reporter; cell line lacks STAT1 | inhibition, % at 5.7 µM | 1,200 tested, 45% active;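 active = inhibition above the hit cutoff computed for the primary STAT3 screen, cut at about 44% in these data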
NFkB inh 2: NF-kB reporter inhibitors in human cells, confirmation, counter-screen for STAT3 inhibitor project, cell-based, HEK293T, luciferase, TNF-alpha stimulus. shares compounds with STAT3 inh-1. TNF-alpha induced. inhibition, % at 5.7 µM. 1,200 tested, 36% active. AID 1308, 2008;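 active = inhibition above the mean of solvent-only control wells plus 3 SD, cutoff set per campaign, cut at about 13% in these data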
STAT1 inh 2: STAT1 reporter inhibitors, IFN-gamma induced, confirmation, counter-screen for STAT3 inhibitor project, cell-based, NIH 3T3, luciferase luminescence; 1,200 tested, 27% active; inhibition, % at 5.7 µM; shares compounds with STAT3 inh-1; NIH 3T3 STAT1-luciferase reporter;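 active = inhibition above the mean plus 3 SD of solvent-only control wells, limit set per screening run, cut at about 16% in these data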
Each line names hits and unclear results; the compound was inactive in the other large screens (follow-up assays come after a bar, where shown). Compounds with a hit are over-represented: about 5.1% of the library has one in this group of screens.

O=C(CSc1ccccc1)Nc1nccs1	none
CC1=NCC(C)c2c1[nH]c1ccccc21 (stereo not drawn)	none
CCOc1ccc(-n2c(-c3ccccc3)c[n+]3c2CCCCC3)cc1	STAT3 inh-1 74 | STAT3 inh-2 76 | NFkB inh 2 inactive | STAT1 inh 2 24
CCN(C1CCCCC1)S(=O)(=O)c1ccc(S(=O)(=O)NCc2ccncc2)cc1	STAT3 inh-1 62 | STAT3 inh-2 inactive | NFkB inh 2 15 | STAT1 inh 2 25
C(=N\n1cnnc1)/c1nc2ccccc2[nH]1	none
Cc1ccc(C)n1-c1ccc(-c2ccnc(N)n2)cc1	STAT3 inh-1 45 | STAT3 inh-2 inactive | NFkB inh 2 inactive | STAT1 inh 2 inactive
CCOC(=O)C1=CN(c2cccc(F)c2)C=C(C(=O)OCC)C1c1cc(OC)c(O)c([N+](=O)[O-])c1	none
c1ccc2sc(NN=C3CCCCCC3)nc2c1	STAT1 inh 34, APP 5'UTR act 149, STAT3 inh-1 75 | STAT3 inh-2 inactive | NFkB inh 2 inactive | STAT1 inh 2 inactive
Cc1cc(N2CCOCC2)n2ncc(-c3ccccc3)c2n1	APP 5'UTR act 142.5, STAT3 inh-1 65.7 | STAT3 inh-2 inactive | NFkB inh 2 inactive | STAT1 inh 2 inactive
CCOC(=O)c1cc(C(=O)OCC)cc(-n2cc(O)c(C(=O)OCC)n2)c1	none
O=C(Nc1cccc(Cl)c1)Nc1nccs1	none
CCOC(=O)c1[nH]c2ccc(OC)cc2c1NC(C)=O	none
CC(C)c1ccc(NC(=O)c2cc(Br)ccc2Br)cc1	none
Cc1ccc(OCCN2CCN(c3ncnc4sc(C)c(C)c34)CC2)cc1	STAT3 inh-1 79.3 (no result: APP 5'UTR act) | STAT3 inh-2 81.4 | NFkB inh 2 26.2 | STAT1 inh 2 25.1
COC(=O)CSCC(=O)Nc1nnc(-c2ccccc2C)s1	none
Cc1ccc(N(C(=O)CS(=O)CC(=O)Nc2ccc(F)cc2)C(C(=O)NC2CCCCC2)c2ccco2)cc1 (stereo not drawn)	none
CCOC(=O)c1cnn(-c2ccccc2)c1N	none
COc1ccccc1NC(=S)N(CCc1nc2cc(C)c(C)cc2[nH]1)Cc1cccnc1	none
O=C(CNC(=O)c1ccccc1F)NCCOc1ccccc1Cl	none
Cc1cc[n+](-c2nc([O-])n(-c3ccccc3)c2C=O)cc1	none (no result: NF-kB neuron act)
O=C(Nc1ccc(-c2nc3ccccc3o2)cc1)c1ccc(N2C(=O)C3C4C=CC(C4)C3C2=O)cc1 (stereo not drawn)	STAT3 inh-1 74 (no result: APP 5'UTR act) | STAT3 inh-2 68 | NFkB inh 2 17 | STAT1 inh 2 inactive
O=[N+]([O-])c1ccc(O)c(C=Nc2ccc3c(c2)OCCO3)c1	STAT3 inh-1 44.5 | STAT3 inh-2 inactive | NFkB inh 2 inactive | STAT1 inh 2 inactive
CC1CC1C(=O)OCC(=O)Nc1ccccc1Oc1ccccc1 (stereo not drawn)	none
COc1cccc(-c2nnc(-c3ccc(C)o3)o2)c1	NF-kB neuron act 4.2, APP 5'UTR act 164, STAT3 inh-1 55 | STAT3 inh-2 inactive | NFkB inh 2 inactive | STAT1 inh 2 inactive
O=c1cc(N2CCOCC2)cnn1-c1ccccc1	none
Cc1cc(N2CCN(c3nc4ccccc4s3)CC2)n2ncnc2n1	STAT3 inh-1 82.7 | STAT3 inh-2 72.7 | NFkB inh 2 24.6 | STAT1 inh 2 30.4
